Compound activity: PubChem, Broad Institute
STK33 inh: blocks human STK33 kinase activity. inhibition, % at 10 µM. Q9BYT3. purified STK33, MBP phosphorylation, ADP-Glo luminescence. actives 0.073% (n = 320,000);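 active = inhibition at or above 25%, using the most active replicate where run in duplicate; inactive = inhibition below 25%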
DYRK1A inh: inhibitors of rat Dyrk1A kinase | Q63470 | ADP-Glo luminescence, NFATc1 peptide | inhibition, % at 12.5 µM | actives 0.43% (n = 310,000) | AID 504441; in the data active = inhibition above about 50%
CDK5 p35 inh: CDK5/p35 (human) kinase inhibition | Q00535+Q15078 | Recombinant CDK5/p35, ADP-Glo luminescence, 60 min | inhibition, % at 10 µM | actives 0.01% (n = 330,000);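 active = highest replicate inhibition of at least 50% and at least 75% of replicates reaching 50%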
Target sequence (Q00535 whole entry, looked up): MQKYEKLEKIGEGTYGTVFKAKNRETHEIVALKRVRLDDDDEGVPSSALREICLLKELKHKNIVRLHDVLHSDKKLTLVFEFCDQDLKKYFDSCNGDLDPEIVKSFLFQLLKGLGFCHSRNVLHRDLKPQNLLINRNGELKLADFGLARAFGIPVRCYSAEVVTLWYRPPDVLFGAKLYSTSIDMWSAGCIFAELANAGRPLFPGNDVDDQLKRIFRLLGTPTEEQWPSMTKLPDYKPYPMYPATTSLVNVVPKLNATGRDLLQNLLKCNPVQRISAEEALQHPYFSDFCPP
Target sequence (Q15078 whole entry, looked up): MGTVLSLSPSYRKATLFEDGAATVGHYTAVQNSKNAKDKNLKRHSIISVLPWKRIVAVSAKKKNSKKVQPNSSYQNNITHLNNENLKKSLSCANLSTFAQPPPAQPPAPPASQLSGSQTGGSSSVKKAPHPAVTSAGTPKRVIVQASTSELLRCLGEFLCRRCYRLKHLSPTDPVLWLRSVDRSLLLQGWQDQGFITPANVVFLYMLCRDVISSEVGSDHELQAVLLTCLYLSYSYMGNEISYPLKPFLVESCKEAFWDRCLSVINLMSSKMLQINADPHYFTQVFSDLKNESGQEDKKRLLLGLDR
GSK3B inh: blocks human GSK3beta kinase activity. activity score (negative = inhibition), % at 10 µM. actives 0.038% (n = 300,000). GST-GSK3beta kinase, ADP-Glo luminescence, 60 min; hits give low values. P49841;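 active = more than half of replicate wells score below -50%, meaning over 50% inhibition versus plate controls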
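Test system: GST-tagged human GSK3beta kinase, cell-free; evaluation: activity score scaled between in-plate DMSO and GW8510 controls; measured by: ADP-Glo luminescence; incubation: 60 min reaction, RT; benchmarks: DMSO and 20 µM GW8510; reagent: peptide substrate plus 25 µM ATP (final); medium: Tris/MgCl2 kinase buffer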
GSK3A inh: blocks human GSK-3 alpha kinase. P49840. ADP-Glo luminescence, 60 min. inhibition, % at 10 µM. actives 0.1% (n = 320,000). AID 2650;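 active = more than half of replicates show inhibition above 20%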;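 note: GST-tagged GSK-3 alpha with peptide substrate and 25 µM ATP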
Of the large screens only hits and unclear results are named; the others gave an inactive call. This is one part of a sample in which hits are shown more often than they occur.

COc1cc(/C=N/n2c(C3CCCCC3)n[nH]c2=S)ccc1O	STK33 inh 34
COc1ccccc1C=NN=C(NN=Cc1ccccc1OC)NN=Cc1ccccc1OC	none (no result: STK33 inh, GSK3B inh, GSK3A inh)
CC1CCC2(CC1)NC(=O)N(CC(=O)Nc1sc3c(c1C(N)=O)CCC3)C2=O (stereo unspecified)	GSK3A inh 78
Nc1[nH]nc2nc(-c3ccccc3)[nH]c(=O)c12	none
COc1ccc(C(=O)O/N=C(\N)c2ccccc2)cc1	STK33 inh 26 (no result: DYRK1A inh)
COc1ccc(OC)c(Nc2nc(NCCCN(C)C)nc(N)c2[N+](=O)[O-])c1	GSK3B inh -65, GSK3A inh 88
CC(=O)Nc1cccc2c1C(=O)NC2=O	GSK3A inh 72
CNC(=O)OCc1nc(SSC(C)(C)C)n(C)c1COC(=O)NC	none (no result: STK33 inh, GSK3B inh, GSK3A inh)
COc1ccccc1/C=C/C(=O)Nc1cccc(C(C)=O)c1	none (no result: GSK3A inh)
COc1ccccc1Nc1nc(NCCC(C)C)nc(N)c1[N+](=O)[O-]	none (no result: DYRK1A inh, CDK5 p35 inh)
Cc1cc2c(SCC(=O)Nc3cccc(O)c3)ncnc2s1	none (no result: STK33 inh, GSK3B inh, GSK3A inh)
CC(C)(C)OC(=O)N1CCC(NC(=O)c2[nH]cnc2C(=O)Nc2ccon2)CC1	GSK3A inh 72 (no result: GSK3B inh)
Oc1ccc(/C=C/c2ccnc3ccccc23)cc1	STK33 inh 25
Cc1nc(Nc2ccccc2)sc1C(=O)c1ccccc1	none
O=C1NC(=O)c2c(NC(=O)C3CCCO3)cccc21 (stereo unspecified)	none (no result: DYRK1A inh)
COc1cccc(C(=O)O/N=C(\N)c2ccccn2)c1	STK33 inh 37 (no result: GSK3B inh)
Nc1nc(SCc2ccccc2)cc(SCc2ccccc2)n1	none (no result: STK33 inh, GSK3B inh, GSK3A inh)
Cc1[nH]nc2c1C(c1ccc(O)cc1)C1=C(CC(C)(C)CC1=O)N2 (stereo unspecified)	GSK3B inh -74, GSK3A inh 86
CC1CCCCC12NC(=O)N(CC(=O)Nc1sc3c(c1C(N)=O)CCC3)C2=O (stereo unspecified)	GSK3A inh 58
c1coc(C2Nc3ccccc3-c3nc4ccccc4n32)c1 (stereo unspecified)	STK33 inh 36
Cc1[nH]nc2c1C(c1cccs1)C1=C(CCCC1=O)N2 (stereo unspecified)	GSK3B inh -50, GSK3A inh 70
N/C(=N\OC(=O)c1ccc(Cl)cc1Cl)c1ccccn1	none
Cc1ccc(C(=O)O/N=C(\N)c2ccccn2)c(Cl)c1	STK33 inh 29
CCC(=O)OCOc1ccc(/C=C2/CCC(CN(C)C)C2=O)cc1 (stereo unspecified)	none (no result: STK33 inh, GSK3B inh, GSK3A inh)
COc1cc(/C=N/n2c(-c3cc(C)[nH]n3)n[nH]c2=S)ccc1O	STK33 inh 31
CCN(CC)c1ccc(/C=C2/C(=O)c3ccc(C(=O)O)cc3C2=O)cc1	STK33 inh 78 (no result: GSK3B inh)
CC(C)(C)C(=O)c1sc(Nc2ccccc2)nc1N	GSK3B inh -64, GSK3A inh 82
CC(c1ccccc1)C(OC(=O)c1cccc([N+](=O)[O-])c1C(=O)O)c1ccccc1 (stereo unspecified)	none (no result: STK33 inh, GSK3B inh, GSK3A inh)
COc1c(C)cccc1C(=O)Nc1ccc(N2CCN(C(=O)c3ccccc3C)CC2)cc1	none
CC1CCCCN1c1ncnc(N)c1[N+](=O)[O-] (stereo unspecified)	GSK3B inh -68 (no result: DYRK1A inh)
CC(C)(C)N=Cc1c(O)ccc2oc3c(c12)CCCC3	none
COc1cccc(C2C3=C(CC(C)(C)CC3=O)Nc3n[nH]c(C)c32)c1 (stereo unspecified)	GSK3B inh -86, GSK3A inh 78
CC1Cc2ccccc2N1c1ncnc(N)c1[N+](=O)[O-] (stereo unspecified)	none
Cc1[nH]nc2c1C(c1cccs1)C1=C(CC(C)(C)CC1=O)N2 (stereo unspecified)	GSK3B inh -82, GSK3A inh 99 (no result: DYRK1A inh)
COc1ccccc1Nc1nc(NCCO)nc(N)c1[N+](=O)[O-]	GSK3A inh 60 (no result: DYRK1A inh, CDK5 p35 inh)
NC(=O)N/N=C/c1c(O)ccc2oc3c(c12)CCCC3	STK33 inh 75, CDK5 p35 inh 90, GSK3A inh 85
COc1ccc(OC)c(C2CC(=O)Nc3n[nH]c(-c4ccccc4)c32)c1 (stereo unspecified)	none
CCN(CC)c1ccc(C=C2C(=O)OC3(CCCCC3)OC2=O)cc1	none
COc1ccc(Nc2nc(N)c(C(=O)c3ccc(F)cc3)s2)cc1	GSK3A inh 62
Cc1[nH]nc2c1C(c1ccsc1)C1=C(CC(C)(C)CC1=O)N2 (stereo unspecified)	GSK3B inh -77, GSK3A inh 84
O=C(CNC(=O)c1cc(-c2ccccc2)nn1-c1ccccc1)Nc1ccccc1Br	none (no result: STK33 inh, GSK3B inh, GSK3A inh)
Cc1ccc(NC(=S)Nc2ccc3cn[nH]c3c2)c(C)c1	STK33 inh 32, DYRK1A inh 71
COc1cccc(C2CC(=O)Nc3n[nH]c(-c4ccccc4)c32)c1OC (stereo unspecified)	GSK3A inh 61
O=C(O)CCn1cc(/C=N/O)c(-c2cccc([N+](=O)[O-])c2)n1	GSK3B inh -66, GSK3A inh 78
O=[N+]([O-])c1cccc(SSc2cccc([N+](=O)[O-])c2)c1	none (no result: STK33 inh, GSK3B inh, GSK3A inh)
Nc1nc(-c2ccccc2)[nH]c(=O)c1N	DYRK1A inh 75
Cc1ccc(S(=O)(=O)N2CCOCC2)cc1NC(=O)Cn1c(=O)ccn(Cc2ccccc2)c1=O	none (no result: STK33 inh, GSK3B inh, GSK3A inh)
O=C(O)c1cccc(Br)c1	none (no result: STK33 inh, GSK3B inh, GSK3A inh)
COc1ccc(Nc2nc(N)c(C(=O)c3ccc(OC)cc3)s2)cc1	GSK3B inh -65, GSK3A inh 77 (no result: DYRK1A inh)
COc1ccc(-n2sc3c(c2=S)-c2cc(OC)ccc2NC3(C)C)cc1	none
Cc1ccc(C(=O)N2[C@@H]3CN(C)C(=O)[C@@]2(Cc2ccccc2)[C@H]2C(=O)N(C)C(=O)[C@@H]32)cc1	none (no result: STK33 inh, GSK3B inh, GSK3A inh)
O=C(Cc1coc2cc(O)ccc12)N1CCN(S(=O)(=O)c2ccc(Br)cc2)CC1	none (no result: STK33 inh, GSK3B inh, GSK3A inh)
COc1ccc2c(c1)-c1c(ssc1=S)C(C)(C)N2	GSK3B inh -60
COc1cc(/C=N/n2c(-c3cc(C)[nH]n3)n[nH]c2=S)cc(OC)c1OC	none
O=C1NC(=O)c2c(Br)c(Br)c(Br)c(Br)c21	none (no result: STK33 inh, GSK3B inh, GSK3A inh)
Cc1ccc(C2C3=C(CC(C)(C)CC3=O)Nc3[nH]c(=S)[nH]c(=O)c32)cc1 (stereo unspecified)	none (no result: GSK3A inh)
COc1ccc(C(=O)c2sc(Nc3ccccc3)nc2C)cc1	none
COc1ccc(C(=O)c2sc(NC(C)C)nc2N)cc1OC	GSK3A inh 91 (no result: GSK3B inh)
O=C(N/N=C/c1ccccn1)c1sc2ccccc2c1Cl	DYRK1A inh 64
CC(C)(C)S(=O)(=O)N1C[C@H]2CC/C=C\C/C(c3ccccc3)=C\2[C@@H]1CCO	none (no result: STK33 inh, DYRK1A inh, GSK3B inh, GSK3A inh)
COc1ccc(C2C3=C(CC(C)(C)CC3=O)Nc3n[nH]c(C)c32)cc1 (stereo unspecified)	none
COCCCNc1nc(N)c([N+](=O)[O-])c(Nc2cc(OC)ccc2OC)n1	none
